Measured values reported in ChEMBL document CHEMBL4396879, “Conjugation of Short Peptides to Dibenzodiazepinone-Type Muscarinic Acetylcholine Receptor Ligands Determines M2R Selectivity” (J Med Chem, 2019).

How the values were obtained:
[1] = molecular target: Muscarinic acetylcholine receptors; M1 & M2 (Homo sapiens) (UniProt P11229+P08172); test: Selectivity ratio of Ki for muscarinic M1 receptor (unknown origin) expressed in CHO cells to Ki for muscarinic M2 receptor (unknown origin) expressed in CHO cells; assay type: cell-based
Method in brief: (§1)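 Ratio of mean Ki values. Each Ki came from an individual [3H]NMS competition experiment at the given CHO-hMxR subtype, converting IC50 to Ki by Cheng-Prusoff before averaging.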

[2] = molecular target: T1, Muscarinic acetylcholine receptor M3 (Homo sapiens, UniProt P20309); test: Binding affinity to muscarinic M3 receptor (unknown origin) expressed in CHO cells; assay type: cell-based
T1 sequence (P20309 whole entry): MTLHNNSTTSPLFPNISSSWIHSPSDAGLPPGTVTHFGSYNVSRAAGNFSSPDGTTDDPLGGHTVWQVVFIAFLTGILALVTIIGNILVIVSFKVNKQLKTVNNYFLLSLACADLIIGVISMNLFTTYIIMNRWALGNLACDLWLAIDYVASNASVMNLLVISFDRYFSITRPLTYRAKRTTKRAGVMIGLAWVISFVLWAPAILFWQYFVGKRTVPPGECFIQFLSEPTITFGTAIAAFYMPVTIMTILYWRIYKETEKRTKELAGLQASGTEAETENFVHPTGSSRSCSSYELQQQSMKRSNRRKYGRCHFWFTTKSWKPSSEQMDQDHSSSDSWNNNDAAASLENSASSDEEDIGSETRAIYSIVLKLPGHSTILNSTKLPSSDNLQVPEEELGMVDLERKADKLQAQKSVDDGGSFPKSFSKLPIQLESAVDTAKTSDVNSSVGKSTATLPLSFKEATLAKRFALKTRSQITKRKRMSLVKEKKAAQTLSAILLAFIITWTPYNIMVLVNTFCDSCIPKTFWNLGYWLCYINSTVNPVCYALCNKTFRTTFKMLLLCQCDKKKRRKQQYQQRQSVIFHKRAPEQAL
Method in brief: (§2)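 [3H]NMS competition binding on intact CHO-hMxR cells in L15 medium with 1% BSA, 3 h at 22 ± 1 °C with gentle shaking. [3H]NMS was 0.2 nM (M1, M2, M3), 0.1 nM (M4) or 0.3 nM (M5). […] Cells were lysed in urea/acetic acid/Triton and counted by liquid scintillation. Ki from Cheng-Prusoff. Triplicates, ≥3 experiments.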

[3] = molecular target: Muscarinic acetylcholine receptor M2 and M4 (Homo sapiens) (UniProt P08173+P08172); test: Selectivity ratio of ki for muscarinic M4 receptor (unknown origin) expressed in CHO cells to muscarinic M2 receptor (unknown origin) expressed in CHO cells; assay type: cell-based; method in brief: as §1
[4] = molecular target: Muscarinic acetylcholine receptors; M2 & M3 (Homo sapiens) (UniProt P20309+P08172); test: Selectivity ratio of Ki for muscarinic M3 receptor (unknown origin) expressed in CHO cells to Ki for muscarinic M2 receptor (unknown origin) expressed in CHO cells; assay type: cell-based; method in brief: as §1
Chain of Muscarinic acetylcholine receptors; M2 & M3 (Homo sapiens) (P20309 whole entry, looked up, one chain of several): as the sequence (P20309 whole entry) above

[5] = molecular target: T2, Muscarinic acetylcholine receptor M2 (Homo sapiens, UniProt P08172); test: Binding affinity to muscarinic M2 receptor (unknown origin) expressed in CHO cells; assay type: cell-based; method in brief: as §2
T2 sequence (P08172 whole entry): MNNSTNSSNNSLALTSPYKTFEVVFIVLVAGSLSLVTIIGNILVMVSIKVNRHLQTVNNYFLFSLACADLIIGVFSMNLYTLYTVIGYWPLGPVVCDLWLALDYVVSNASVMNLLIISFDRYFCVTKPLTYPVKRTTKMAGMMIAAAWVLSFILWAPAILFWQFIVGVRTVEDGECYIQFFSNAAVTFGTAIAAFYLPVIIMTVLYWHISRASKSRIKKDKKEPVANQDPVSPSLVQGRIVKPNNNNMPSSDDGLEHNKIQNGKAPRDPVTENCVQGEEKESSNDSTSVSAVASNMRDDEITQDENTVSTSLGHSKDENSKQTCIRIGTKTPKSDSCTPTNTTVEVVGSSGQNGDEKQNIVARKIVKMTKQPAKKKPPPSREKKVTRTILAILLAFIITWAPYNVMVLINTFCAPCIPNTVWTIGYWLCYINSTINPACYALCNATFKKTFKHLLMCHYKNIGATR

[6] = molecular target: T3, Muscarinic acetylcholine receptor M4 (Homo sapiens, UniProt P08173); test: Binding affinity to muscarinic M4 receptor (unknown origin) expressed in CHO cells; assay type: cell-based; method in brief: as §2
T3 sequence (P08173 whole entry): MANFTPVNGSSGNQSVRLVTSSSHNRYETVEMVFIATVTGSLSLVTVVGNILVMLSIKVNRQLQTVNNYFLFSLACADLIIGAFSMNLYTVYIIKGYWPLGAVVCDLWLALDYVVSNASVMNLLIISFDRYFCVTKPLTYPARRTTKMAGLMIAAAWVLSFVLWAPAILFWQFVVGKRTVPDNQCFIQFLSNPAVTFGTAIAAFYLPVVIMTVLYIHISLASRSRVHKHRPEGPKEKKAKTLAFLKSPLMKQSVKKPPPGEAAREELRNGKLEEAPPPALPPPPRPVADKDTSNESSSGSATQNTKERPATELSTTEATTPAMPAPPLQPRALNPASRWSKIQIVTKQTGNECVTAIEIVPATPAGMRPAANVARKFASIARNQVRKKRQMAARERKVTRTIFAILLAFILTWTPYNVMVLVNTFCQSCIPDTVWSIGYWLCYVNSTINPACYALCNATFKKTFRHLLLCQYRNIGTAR

[7] = molecular target: T4, Muscarinic acetylcholine receptor M1 (Homo sapiens, UniProt P11229); test: Binding affinity to muscarinic M1 receptor (unknown origin) expressed in CHO cells; assay type: cell-based; method in brief: as §2
T4 sequence (P11229 whole entry): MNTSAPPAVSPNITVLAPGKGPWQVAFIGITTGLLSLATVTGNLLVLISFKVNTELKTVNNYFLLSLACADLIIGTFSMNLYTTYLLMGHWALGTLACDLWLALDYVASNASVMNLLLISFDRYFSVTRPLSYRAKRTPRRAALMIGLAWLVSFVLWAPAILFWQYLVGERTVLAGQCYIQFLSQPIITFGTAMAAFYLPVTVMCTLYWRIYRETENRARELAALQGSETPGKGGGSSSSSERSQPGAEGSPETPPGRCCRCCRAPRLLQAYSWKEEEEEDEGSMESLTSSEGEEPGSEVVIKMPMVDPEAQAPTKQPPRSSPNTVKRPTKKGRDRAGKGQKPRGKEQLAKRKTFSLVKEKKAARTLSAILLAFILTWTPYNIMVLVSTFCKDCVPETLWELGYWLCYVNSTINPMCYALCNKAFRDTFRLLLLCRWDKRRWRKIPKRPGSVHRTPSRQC

[8] = molecular target: Muscarinic acetylcholine receptor M2 and M5 (Homo sapiens) (UniProt P08172+P08912); test: Selectivity ratio of ki for muscarinic M5 receptor (unknown origin) expressed in CHO cells to muscarinic M2 receptor (unknown origin) expressed in CHO cells; assay type: cell-based; method in brief: as §1
[9] = molecular target: T5, Muscarinic acetylcholine receptor M5 (Homo sapiens, UniProt P08912); test: Binding affinity to muscarinic M5 receptor (unknown origin) expressed in CHO cells; assay type: cell-based; method in brief: as §2
T5 sequence (P08912 whole entry): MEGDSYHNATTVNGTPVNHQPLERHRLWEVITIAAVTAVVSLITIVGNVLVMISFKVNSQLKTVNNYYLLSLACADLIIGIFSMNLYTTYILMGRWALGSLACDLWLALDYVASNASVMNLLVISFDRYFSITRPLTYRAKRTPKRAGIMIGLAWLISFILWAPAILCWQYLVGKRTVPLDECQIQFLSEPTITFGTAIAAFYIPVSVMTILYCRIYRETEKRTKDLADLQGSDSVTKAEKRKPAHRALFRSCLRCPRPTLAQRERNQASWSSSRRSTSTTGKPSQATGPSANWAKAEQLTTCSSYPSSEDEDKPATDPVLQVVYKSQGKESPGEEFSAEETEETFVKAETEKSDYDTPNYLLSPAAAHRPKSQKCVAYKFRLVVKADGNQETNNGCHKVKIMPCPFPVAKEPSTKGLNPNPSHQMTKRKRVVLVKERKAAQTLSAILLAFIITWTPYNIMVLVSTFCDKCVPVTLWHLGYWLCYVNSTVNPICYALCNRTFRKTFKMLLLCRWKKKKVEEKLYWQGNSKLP

[10] = Displacement of [3H]-NMS from muscarinic M4 receptor in mouse/rat NG108-15 cells after 60 mins by scintillation counting method; assay type: cell-based
[11] = Selectivity ratio of Ki for muscarinic M1 receptor (unknown origin) expressed in mouse A9L cell membranes to Ki for rat heart muscarinic M2 receptor; assay type: cell-based
[12] = molecular target: T6, Muscarinic acetylcholine receptor M2 (Rattus norvegicus, UniProt P10980); test: Displacement of [3H]-NMS from rat heart muscarinic M2 receptor after 60 mins by scintillation counting method
T6 sequence (P10980 whole entry): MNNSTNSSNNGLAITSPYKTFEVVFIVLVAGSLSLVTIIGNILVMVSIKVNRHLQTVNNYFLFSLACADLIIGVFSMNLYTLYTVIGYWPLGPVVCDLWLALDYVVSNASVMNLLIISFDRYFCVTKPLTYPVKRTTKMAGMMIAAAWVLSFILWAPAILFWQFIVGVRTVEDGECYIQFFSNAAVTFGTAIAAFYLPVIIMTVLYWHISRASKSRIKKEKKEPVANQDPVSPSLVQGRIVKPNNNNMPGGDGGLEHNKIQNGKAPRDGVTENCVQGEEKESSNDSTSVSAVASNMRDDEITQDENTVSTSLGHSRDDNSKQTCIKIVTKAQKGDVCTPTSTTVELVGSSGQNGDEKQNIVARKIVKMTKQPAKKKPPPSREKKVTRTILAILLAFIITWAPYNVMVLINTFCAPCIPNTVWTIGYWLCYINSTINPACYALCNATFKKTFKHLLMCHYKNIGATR

[13] = molecular target: T1, Muscarinic acetylcholine receptor M3; test: Displacement of [3H]-NMS from muscarinic M3 receptor (unknown origin) expressed in mouse A9L cell membranes after 60 mins by scintillation counting method
[14] = Selectivity ratio of Ki for muscarinic M3 receptor (unknown origin) expressed in mouse A9L cell membranes to Ki for rat heart muscarinic M2 receptor; assay type: cell-based
[15] = molecular target: T4, Muscarinic acetylcholine receptor M1; test: Displacement of [3H]-NMS from muscarinic M1 receptor (unknown origin) expressed in mouse A9L cells after 60 mins by scintillation counting method; assay type: cell-based
[16] = Selectivity ratio of Ki for muscarinic M4 receptor in mouse/rat NG108-15 cells to Ki for rat heart muscarinic M2 receptor; assay type: cell-based

| Ratio Ki [1] | Ki [2] [nM] | Ratio Ki [3] | Ratio Ki [4] | Ki [5] [nM] | Ki [6] [nM] | Ki [7] [nM] | Ratio Ki [8] | Ki [9] [nM] | Ki [12] [nM] | Ki [13] [nM] | Ki [15] [nM] | Structure (SMILES) | pKi [10] | Ratio Ki [11] | Ratio Ki [14] | Ratio Ki [16] |
| --- | --- | --- | --- | --- | --- | --- | --- | --- | --- | --- | --- | --- | --- | --- | --- | --- |
| 40 | 398 | 6.3 | 50 | 7.94 | 50.1 | 316 | 40 | 316 | – | – | – | CCCC(C)(C)C(=O)N(CC)CCCC1CCN(CC(=O)N2c3ccccc3NC(=O)c3ccccc32)CC1 | – | – | – | – |
| – | – | – | – | – | – | – | – | – | 0.316 | 10 | 3.98 | CCN(CC)CCCCC1CCN(CC(=O)N2c3ccccc3NC(=O)c3ccccc32)CC1 | 8.7 | 13 | 37 | 7 |
